Experimental data: ChEMBL document CHEMBL4007421, “Discovery and Preclinical Characterization of 3-((4-(4-Chlorophenyl)-7-fluoroquinoline-3-yl)sulfonyl)benzonitrile, a Novel Non-acetylenic Metabotropic Glutamate Receptor 5 (mGluR5) Negative Allosteric Modulator for Psychiatric Indications” (J Med Chem, 2017)

Tests used:
[1] = Volume of distribution in female beagle dog at 0.5 mg/kg, iv administered as infusion; format: ADME, organism-based, Canis lupus familiaris; conditions: in vivo
Outline: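 Single-dose PK: i.v. and oral dosing in Crl:CD(SD) rats and beagle dogs, plus a pilot oral nasogastric study in Cynomolgus monkeys using a Type IV lipid formulation. Rat i.v. vehicle was 80% cosolvent. Monkeys were fasted from 2 h before until 2 h after dosing, n=3 per sex. Rats also received [14C]-labelled compound orally at 50 mg/kg, with total radioactivity followed. Parameters are means; monkey values are medians.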

[2] = system: MDR1; assay: Ratio of apparent outward permeability to apparent inward permeability in MDCK2-MDR1 cells; format: ADME, cell-based, Canis lupus familiaris; conditions: dog, MDCK-MDR1
Outline: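 MDCKII-MDR1 cell monolayers used as an in vitro surrogate of brain penetration. Transport was measured in both the inward and outward directions, and an apparent permeability (Papp) was calculated for each. The directional ratio (PDR) is Papp outward divided by Papp inward.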

[3] = AUC in male beagle dog at 0.5 mg/kg, iv administered as infusion; format: ADME, organism-based, Canis lupus familiaris; conditions: in vivo
[4] = system: Rattus norvegicus; assay: Anxiolytic activity in po dosed Wistar rat assessed as reduction in freezing behavior by contextual fearing test; format: functional
[5] = Plasma concentration in Wistar rat at 10 mg/kg, po qd measured after first dosing during Vogel punished drinking conflict test; format: ADME, organism-based
Outline: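 Vogel punished-drinking test in rats after 24 h water deprivation, with 60 s unpunished drinking; oral 10 mg/kg given once daily for 19 days, vehicle group dosed only on Day 19 as first-dose control; plasma sampled right after test; n=10 per group; ANOVA with Duncan post-hoc.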

[6] = system: Rattus norvegicus; assay: (§1) Toxicity in po dosed Harlan-Wistar rat assessed as decrease in spontaneous locomotor activity photocell-based activity monitor test; format: organism-based; conditions: in vivo
Outline: (§2)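 Male Wistar rats were given 0, 10, 30 or 50 mg/kg p.o. Spontaneous locomotor activity (ambulatory movement) was recorded in a photocell-based activity monitor.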

[7] = as §1; format: organism-based; conditions: Harlan-Wistar, in vivo; outline: as §2
[8] = Clearance in female beagle dog at 0.5 mg/kg, iv administered as infusion; format: ADME, organism-based, Canis lupus familiaris; conditions: in vivo

Vd [1]: 9.2 L/kg
efflux ratio [2]: 0.74
AUC [3]: 3.07 µM·h
concentration at 1 day [5]: 787 nM
clearance [8]: 9.22 mL/min/kg
SMILES: N#Cc1cccc(S(=O)(=O)c2cnc3cc(F)ccc3c2-c2ccc(Cl)cc2)c1
Activity [4]: Dose-dependent effect
ED50 [4]: 0.95 mg/kg
Activity [6]: Dose-dependent effect
ED50 [6]: 50 mg/kg
NOAEL [7]: 30 mg/kg
